Source: ChEMBL document CHEMBL1136530, “Synthesis, stereochemical assignment and biological activity of a novel series of C-4" modified aza-macrolides” (2003)
Converted amounts (≈) assume the structure as drawn.

Legend:
Assay type in all cases: functional
Escherichia coli = experiment: Minimum inhibitory concentration against Escherichia coli
Mus musculus = experiment: In vivo effective dose against Pasteurella multocida infection in mouse
Method in brief: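 Mice infected with P. multocida serotype 5A. Subcutaneous dosing 0.5 h post-infection at 5 to 80 mg/kg. ED50 calculated from the number of mice surviving four days after infection.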

Pasteurella multocida = experiment: Minimum inhibitory concentration against Pasteurella multocida
Method in brief: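 P. multocida strain 59A0067 (turkey origin), grown overnight on BHI plates; colonies in saline at OD625 0.09 (0.5 McFarland), diluted 1:100 in BHI broth. Two-fold serial dilutions in BHI microdilution, about 5×10⁵ cfu/mL final, 37 °C for 18 h. MIC is the lowest concentration with A600 ≤ 0.025.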

MIC (Escherichia coli) [µg/mL] | MIC (Pasteurella multocida) [µg/mL] | SMILES | ED50 (Mus musculus) [mg/kg]
6.25 (≈ 7.12 µM) | 0.39 (≈ 0.444 µM) | CC[C@H]1OC(=O)[C@H](C)[C@@H](O[C@H]2C[C@@](C)(OC)[C@@](O)(c3cc4ccccc4n3C)[C@H](C)O2)[C@H](C)[C@@H](O[C@@H]2O[C@H](C)C[C@H](N(C)C)[C@H]2O)[C@](C)(O)C[C@@H](C)CN(C)[C@H](C)[C@@H](O)[C@]1(C)O | > 40
0.39 (≈ 0.47 µM) | 0.05 (≈ 0.0603 µM) | CC[C@H]1OC(=O)[C@H](C)[C@@H](O[C@H]2C[C@@](C)(OC)[C@@](O)(c3nccn3C)[C@H](C)O2)[C@H](C)[C@@H](O[C@@H]2O[C@H](C)C[C@H](N(C)C)[C@H]2O)[C@](C)(O)C[C@@H](C)CN(C)[C@H](C)[C@@H](O)[C@]1(C)O | 
3.13 (≈ 3.85 µM) | 0.78 (≈ 0.961 µM) | CC[C@H]1OC(=O)[C@H](C)[C@@H](O[C@H]2C[C@@](C)(OC)[C@@](O)(c3ccccn3)[C@H](C)O2)[C@H](C)[C@@H](O[C@@H]2O[C@H](C)C[C@H](N(C)C)[C@H]2O)[C@](C)(O)C[C@@H](C)CN[C@H](C)[C@@H](O)[C@]1(C)O | > 40
3.13 (≈ 3.85 µM) | 0.39 (≈ 0.48 µM) | CC[C@H]1OC(=O)[C@H](C)[C@@H](O[C@H]2C[C@@](C)(OC)[C@@](O)(c3cccnc3)[C@H](C)O2)[C@H](C)[C@@H](O[C@@H]2O[C@H](C)C[C@H](N(C)C)[C@H]2O)[C@](C)(O)C[C@@H](C)CN[C@H](C)[C@@H](O)[C@]1(C)O | > 40
0.78 (≈ 1.01 µM) | 0.1 (≈ 0.129 µM) | C#C[C@@]1(O)[C@H](C)O[C@@H](O[C@H]2[C@H](C)[C@@H](O[C@@H]3O[C@H](C)C[C@H](N(C)C)[C@H]3O)[C@](C)(O)C[C@@H](C)CN(C)[C@H](C)[C@@H](O)[C@](C)(O)[C@@H](CC)OC(=O)[C@@H]2C)C[C@@]1(C)OC | 33
1.56 (≈ 2.01 µM) | 0.2 (≈ 0.257 µM) | CCC[C@@]1(O)[C@H](C)O[C@@H](O[C@H]2[C@H](C)[C@@H](O[C@@H]3O[C@H](C)C[C@H](N(C)C)[C@H]3O)[C@](C)(O)C[C@@H](C)CN[C@H](C)[C@@H](O)[C@](C)(O)[C@@H](CC)OC(=O)[C@@H]2C)C[C@@]1(C)OC | 81
1.56 (≈ 2.05 µM) | 0.2 (≈ 0.263 µM) | C=C[C@@]1(O)[C@H](C)O[C@@H](O[C@H]2[C@H](C)[C@@H](O[C@@H]3O[C@H](C)C[C@H](N(C)C)[C@H]3O)[C@](C)(O)C[C@@H](C)CN[C@H](C)[C@@H](O)[C@](C)(O)[C@@H](CC)OC(=O)[C@@H]2C)C[C@@]1(C)OC | 66
3.13 (≈ 4.19 µM) | 0.1 (≈ 0.134 µM) | CC[C@H]1OC(=O)[C@H](C)[C@@H](O[C@H]2C[C@@](C)(OC)[C@]3(CO3)[C@H](C)O2)[C@H](C)[C@@H](O[C@@H]2O[C@H](C)C[C@H](N(C)C)[C@H]2O)[C@](C)(O)C[C@@H](C)CN[C@H](C)[C@@H](O)[C@]1(C)O | 
12.5 (≈ 15.8 µM) | 0.78 (≈ 0.986 µM) | CCCC[C@@]1(O)[C@H](C)O[C@@H](O[C@H]2[C@H](C)[C@@H](O[C@@H]3O[C@H](C)C[C@H](N(C)C)[C@H]3O)[C@](C)(O)C[C@@H](C)CN[C@H](C)[C@@H](O)[C@](C)(O)[C@@H](CC)OC(=O)[C@@H]2C)C[C@@]1(C)OC | 
6.25 (≈ 8.02 µM) | 0.39 (≈ 0.501 µM) | CC[C@H]1OC(=O)[C@H](C)[C@@H](O[C@H]2C[C@@](C)(OC)[C@@](O)(CCO)[C@H](C)O2)[C@H](C)[C@@H](O[C@@H]2O[C@H](C)C[C@H](N(C)C)[C@H]2O)[C@](C)(O)C[C@@H](C)CN[C@H](C)[C@@H](O)[C@]1(C)O | 
12.5 (≈ 15.4 µM) | 3.13 (≈ 3.86 µM) | CC[C@H]1OC(=O)[C@H](C)[C@@H](O[C@H]2C[C@@](C)(OC)[C@@](O)(c3ccccc3)[C@H](C)O2)[C@H](C)[C@@H](O[C@@H]2O[C@H](C)C[C@H](N(C)C)[C@H]2O)[C@](C)(O)C[C@@H](C)CN[C@H](C)[C@@H](O)[C@]1(C)O | 
50 (≈ 57.5 µM) | 0.78 (≈ 0.897 µM) | CC[C@H]1OC(=O)CC(O)[C@H](C)[C@@H](OC2O[C@H](C)[C@@H](O)[C@H](N(C)C)[C@H]2O)[C@@H](CCN2C[C@H](C)C[C@H](C)C2)CC(C)C(=O)/C=C/C(C)=C/[C@@H]1CO[C@@H]1O[C@H](C)[C@@H](O)[C@@H](OC)[C@H]1OC (stereo not given in full) | 
